Our source for the inhibition and IC50 values is ChEMBL document CHEMBL4196061, “Novel topoisomerase I inhibitors. Syntheses and biological evaluation of phosphorus substituted quinoline derivates with antiproliferative activity” (Eur J Med Chem, 2018).

Assay [1] concerns the target T1, DNA topoisomerase 1 (Homo sapiens) (UniProt P11387).
T1 sequence (whole entry): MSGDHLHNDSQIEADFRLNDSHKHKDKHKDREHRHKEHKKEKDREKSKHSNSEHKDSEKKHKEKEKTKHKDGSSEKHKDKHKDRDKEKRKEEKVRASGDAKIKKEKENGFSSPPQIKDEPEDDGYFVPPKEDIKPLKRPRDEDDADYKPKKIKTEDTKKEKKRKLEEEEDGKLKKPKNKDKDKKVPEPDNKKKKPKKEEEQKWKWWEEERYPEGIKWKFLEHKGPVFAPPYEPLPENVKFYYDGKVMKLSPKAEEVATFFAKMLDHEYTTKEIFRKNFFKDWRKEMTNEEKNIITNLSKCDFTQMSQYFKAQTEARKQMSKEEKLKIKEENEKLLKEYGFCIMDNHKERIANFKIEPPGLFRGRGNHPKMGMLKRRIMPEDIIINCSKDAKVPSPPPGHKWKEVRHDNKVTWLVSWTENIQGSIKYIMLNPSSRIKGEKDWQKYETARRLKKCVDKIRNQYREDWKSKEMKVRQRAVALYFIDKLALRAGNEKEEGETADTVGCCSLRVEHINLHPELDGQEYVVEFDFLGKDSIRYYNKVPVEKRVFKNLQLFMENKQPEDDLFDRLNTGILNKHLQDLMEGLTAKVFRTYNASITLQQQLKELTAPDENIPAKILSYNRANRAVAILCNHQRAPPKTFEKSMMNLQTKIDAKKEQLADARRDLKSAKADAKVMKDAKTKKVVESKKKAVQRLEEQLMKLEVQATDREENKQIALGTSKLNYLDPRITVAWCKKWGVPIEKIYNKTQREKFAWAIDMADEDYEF
Nature of the assay: Inhibition of recombinant human topoisomerase 1-mediated DNA relaxation expressed in Saccharomyces cerevisiae TopI null strain RS190 at 80 uM using negatively supercoiled pUC18 as substrate pretreated with enzyme for 15 mins followed by substrate addition measured after 3 mins by agarose gel electrophoresis. Put shortly: (§1)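 Human TopI was expressed from pHT143 (GAL promoter) in yeast RS190 and affinity-purified. Reactions used 110 ng/µL TopI and 0.5 µg supercoiled pUC18 in 20 µl buffer (20 mM Tris–HCl, 0.1 mM Na2EDTA, 10 mM MgCl2, 50 µg/mL acetylated BSA, 150 mM KCl, pH 7.5). Drug was mixed with enzyme before DNA was added, and reactions were stopped with SDS. Products were resolved on 1% agarose in TBE and stained with gel red.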

Assay [2] addresses T1, DNA topoisomerase 1 (Homo sapiens). In words: Inhibition of recombinant human topoisomerase 1-mediated DNA relaxation expressed in Saccharomyces cerevisiae TopI null strain RS190 at 80 uM using negatively supercoiled pUC18 as substrate pretreated with enzyme for 15 mins followed by substrate addition measured after 15 secs by agarose gel electrophoresis. Put shortly:
as §1

The test system of a further assay is SK-OV-3. Nature of the assay: Antiproliferative activity against human SKOV3 cells after 48 hrs by CCK-8 assay. The class given is functional, cell-based. As to conditions: SK-OV-3, 48 h. Put shortly: (§2)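 Cells seeded at 2-4 x 10^3 per well and grown overnight in 0.1 mL medium with 10% FBS at 37 °C under 5% CO2. Drugs were added on day 2 and cells incubated 48 h. CCK-8 was then added for 2 h at 37 °C and absorbance read at 450 nm. IC50 values were reported.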

In assay [3] the target is T1, DNA topoisomerase 1 (Homo sapiens). Nature of the assay: Inhibition of recombinant human topoisomerase 1-mediated DNA relaxation expressed in Saccharomyces cerevisiae TopI null strain RS190 at 20 uM using negatively supercoiled pUC18 as substrate pretreated with enzyme for 15 mins followed by substrate addition measured after 3 mins by agarose gel electrophoresis. Put shortly:
as §1

For assay [4] the target is unchanged. In words: Inhibition of recombinant human topoisomerase 1-mediated DNA relaxation expressed in Saccharomyces cerevisiae TopI null strain RS190 at 10 uM using negatively supercoiled pUC18 as substrate pretreated with enzyme for 15 mins followed by substrate addition measured after 3 mins by agarose gel electrophoresis. Put shortly: as §1
The target is the same in assay [5]. In words: Inhibition of recombinant human topoisomerase 1-mediated DNA relaxation expressed in Saccharomyces cerevisiae TopI null strain RS190 at 40 uM using negatively supercoiled pUC18 as substrate pretreated with enzyme for 15 mins followed by substrate addition measured after 3 mins by agarose gel electrophoresis. Put shortly: as §1
The subject of a further assay is MRC5. Nature of the assay: Antiproliferative activity against human MRC5 cells after 48 hrs by CCK-8 assay. It counts as cell-based. As to conditions: MRC5, 48 h. Put shortly: as §2
A further assay deals with A549. Nature of the assay: Antiproliferative activity against human A549 cells after 48 hrs by CCK-8 assay. It counts as functional, cell-based. As to conditions: A549, 48 h. Put shortly: as §2
Assay [6] deals with T1, DNA topoisomerase 1 (Homo sapiens). Nature of the assay: Inhibition of recombinant human topoisomerase 1-mediated DNA relaxation expressed in Saccharomyces cerevisiae TopI null strain RS190 at 80 uM using negatively supercoiled pUC18 as substrate pretreated with enzyme for 15 mins followed by substrate addition measured after 1 min by agarose gel electrophoresis. Put shortly: as §1

The target is the same in assay [7]. In words: Inhibition of recombinant human topoisomerase 1-mediated DNA relaxation expressed in Saccharomyces cerevisiae TopI null strain RS190 at 60 uM using negatively supercoiled pUC18 as substrate pretreated with enzyme for 15 mins followed by substrate addition measured after 3 mins by agarose gel electrophoresis. Put shortly:
as §1

The test system of the next assay is HEK293. Nature of the assay: Antiproliferative activity against human HEK293 cells after 48 hrs by CCK-8 assay. As to conditions: HEK293, 48 h.

pIC50: −log10 of the molar value.

With `Fc1ccc([C@H]2C[C@@H](c3ccc(F)cc3)Nc3c2cccc3P(c2ccccc2)c2ccccc2)cc1`, the inhibition is 75% in [1]; 78% in assay [2]; 0% in assay [3]; 0% in assay [4]; 0% in assay [5]; 75% in assay [6]. Besides, the inhibition in [7] came out at 20%. In addition, the negative logarithm of the IC50 (pIC50) with SK-OV-3 is less than 4.30; in the assay on MRC5, less than 4.30; in the assay on A549 it was 7.10; with HEK293 it was less than 4.30.

As to `O=P(c1ccccc1)(c1ccccc1)c1cccc2c1N[C@H](c1ccccn1)C[C@@H]2c1ccccc1`, the inhibition in assay [1] is 76%; in [2], 92%; in assay [3], 19%; in assay [4] it was 19%; in assay [5] it was 24%; in assay [6] it was 85%. For the same molecule, in assay [7], the inhibition was 34%. For the same molecule, the negative-log IC50 (pIC50) with SK-OV-3 is 4.72; with MRC5, less than 4.30; in the assay with A549 it was 5.42; with HEK293, 4.83.

Consider `Fc1ccc([C@H]2C[C@@H](c3ccc(F)cc3)Nc3c2cccc3P(=S)(c2ccccc2)c2ccccc2)cc1`, for which the inhibition came out at 75% in [1]; 85% in assay [2]; 17% in assay [3]; 17% in [4]; 17% in [5]; 84% in assay [6]. Moreover, in [7], the inhibition came out at 19%. The pIC50 was less than 4.30 with SK-OV-3, less than 4.30 with MRC5, 7.52 in the assay on A549 and less than 4.30 with HEK293.

On to `Cc1ccc([C@H]2C[C@@H](c3ccc(F)cc3)Nc3c2cccc3P(c2ccccc2)c2ccccc2)cc1`, for which the inhibition in assay [1] stood at 92%; in assay [2] it was 96%; in assay [3], 28%; in assay [4] it was 20%; in assay [5] it was 52%; in [6] it was 92%. In addition, in assay [7], the inhibition came to 53%. Besides, the pIC50 was less than 4.30 in the assay on SK-OV-3, less than 4.30 with MRC5, 6.60 in the assay on A549 and less than 4.30 with HEK293.

For the molecule `Cc1ccc([C@H]2C[C@@H](c3ccccc3)Nc3c2cccc3P(c2ccccc2)c2ccccc2)cc1`, the inhibition in assay [1] worked out at 76%; in assay [2], 80%; in assay [3], 16%; in assay [4], 0%; in assay [5], 17%; in [6], 79%. Also, in assay [7], the inhibition worked out at 22%. Also, the pIC50 with SK-OV-3 was less than 4.30; in the assay on MRC5, less than 4.30; in the assay on A549 it was 6.96; in the assay with HEK293, less than 4.30.

Regarding `c1ccc([C@H]2C[C@@H](c3ccccc3)Nc3c2cccc3P(c2ccccc2)c2ccccc2)cc1`, the inhibition in [1] was determined as 85%; in assay [2], 85%; in assay [3] it was 0%; in [4] it was 0%; in [5], 0%; in [6], 85%. Also, the inhibition in assay [7] stood at 0%. The pIC50 with SK-OV-3 is less than 4.30; in the assay on MRC5, less than 4.30; with A549 it was 6.22; in the assay on HEK293, less than 4.30.

Regarding `S=P(c1ccccc1)(c1ccccc1)c1cccc2c1N[C@H](c1ccccc1)C[C@@H]2c1ccccc1`, the inhibition in [1] was found to be 76%; in [2], 81%; in assay [3], 0%; in assay [4] it was 0%; in assay [5] it was 0%; in [6], 81%. The inhibition in assay [7] is 0%. Besides, the negative logarithm of the IC50 (pIC50) in the assay with SK-OV-3 is less than 4.30; in the assay on MRC5 it was less than 4.30; in the assay on A549, 6.80; in the assay with HEK293, less than 4.30.

As to `S=P(c1ccccc1)(c1ccccc1)c1cccc2c1N[C@H](c1ccc3ccccc3c1)C[C@@H]2c1ccccc1`, the inhibition in [1] amounted to 76%; in [2] it was 76%; in [3], 16%; in assay [4], 15%; in assay [5], 19%; in [6], 76%. Further, the inhibition in [7] came out at 28%. Besides, the pIC50 in the assay on SK-OV-3 was less than 4.30; in the assay on MRC5 it was less than 4.30; with A549, 6.57; in the assay on HEK293 it was less than 4.30.

On to `FC(F)(F)c1ccc(-c2cc(-c3ccccc3)c3cccc(P(=S)(c4ccccc4)c4ccccc4)c3n2)cc1`, for which the inhibition in [1] amounted to 81%; in assay [2], 81%; in assay [3] it was 10%; in assay [4] it was 8%; in assay [5], 18%; in assay [6], 81%. Besides, in assay [7], the inhibition came out at 24%. The negative logarithm of the IC50 (pIC50) in the assay with SK-OV-3, in the assay on MRC5, in the assay on A549 and with HEK293 was less than 4.30 each time.

Turning to `Cc1ccc(-c2cc(-c3ccccc3)nc3c(P(=O)(c4ccccc4)c4ccccc4)cccc23)cc1`, the inhibition in assay [1] stood at 5%; in [2] it was 7%; in assay [6], 7%. Also, the negative-log IC50 (pIC50) in the assay on SK-OV-3 is 4.76; with MRC5, less than 4.30; in the assay with A549, 5.12; in the assay with HEK293, 5.05.
